Measurements from ChEMBL document CHEMBL1124236, “Homoallylic amines related to zimeldine. A comparative study on neuronal serotonin and norepinephrine reuptake based on conformational analysis” (J Med Chem, 1988).

Tests used:
Mus musculus [1] = experiment: Ex vivo inhibition of the accumulation of (-)-[3H]Norepinephrine in slices from the middle part of the mouse brain. (i.p.); type: functional; settings: ip
In short: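 Compound given i.p.; mice killed 60 min later. Brain slices (about 1 mm) preincubated 5 min at 37 °C in Krebs-Henseleit buffer with 1 × 10^-4 M pargyline, glucose, ascorbate and EDTA under 6.5% CO2/O2. Then 5 min with 1 × 10^-7 M [3H]NE plus 1 × 10^-7 M [14C]-5-HT, counted by double labelling. Active uptake is the cocaine-sensitive (5 × 10^-4 M) part. 3–4 doses, 4 mice/dose; ED50 from semilog plots.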

Mus musculus [2] = species on record: Mus musculus; experiment: In vitro inhibition of the accumulation of (-)-[3H]Norepinephrine in slices from the middle part of the mouse brain.; type: functional
Rattus norvegicus = species on record: Rattus norvegicus; experiment: In vitro inhibition of the accumulation of (-)-[3H]Norepinephrine in synaptosomes from the rat brain cortex; type: functional
[3] = Selectivity expressed as ratio between NE and 5-HT uptake inhibition in mouse brain slices; type: functional
[4] = Selectivity expressed as ratio between NE and 5-HT uptake inhibition in rat synaptosomes; type: functional, subcellular; settings: Brain

| Structure (SMILES) | ED50 (Mus musculus [1]) [µmol/kg] | IC50 (Mus musculus [2]) [nM] | IC50 (Rattus norvegicus) [nM] | Ratio [3] | Ratio [4] |
| --- | --- | --- | --- | --- | --- |
| CN(C)CCC=C1c2ccccc2CCc2ccccc21 [AMITRIPTYLINE] | 114 | 5400 | 61 | 1.9 | 0.19 |
| CNCC/C=C(\c1ccc(Br)cc1)c1cccnc1 | 98 | 250 | 1000 | 2.1 | 0.71 |
| CN(C)CC/C=C(/c1ccc(Br)cc1)c1cccnc1 | > 95 | > 24000 | 22500 | >27 | 45 |
| CNC/C=C(/c1ccc(Br)cc1)c1cccnc1 [NOMELIDINE] | > 102 |  | 240 |  | 6.3 |
| CNC/C=C(\c1ccc(Br)cc1)c1cccnc1 [NORZIMELIDINE] | 25 |  | 4.6 |  | 0.058 |
| CNCCC=C1c2ccccc2CCc2ccccc21 [NORTRIPTYLINE] | 67 | 500 | 7 | 0.075 | 0.0035 |
| CN(C)C/C=C(/c1ccc(Br)cc1)c1cccnc1 [ZIMELDINE] | > 98 |  | 3200 |  | 32 |
| CN(C)CC/C=C(\c1ccc(Br)cc1)c1cccnc1 | 95 | 7800 | 1400 | 1.1 | 0.54 |
| CN(C)C/C=C(\c1ccc(Br)cc1)c1cccnc1 | 25 |  | 150 |  | 0.68 |
| CNCC/C=C(/c1ccc(Br)cc1)c1cccnc1 | > 98 | > 25000 | 6600 | >50 | 28 |
